This is a sample that favours compounds with a hit; in the whole collection about 3.5% have one here.
Thrombin inh: human alpha-thrombin inhibitors, primary screen, counter-screen for coagulation protease inhibitor project, biochemical, 1536-well, fluorogenic AMC substrate | Prothrombin (Homo sapiens), P00734 | Boc-VPR-AMC fluorogenic substrate cleavage | inhibition, % at 5 µM | 220,000 compounds, 0.26% hits;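 active = inhibition at or above 40%; inactive = inhibition below 40%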
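Material: human alpha-thrombin protein; Also added: Boc-VPR-AMC substrate, 15 µM final; Timing: enzyme reaction carried out at room temperature; Signal: fluorescence, ex 355 nm, em 460 nm; Measure: % inhibition of thrombin; Controls: enzyme without compound as high, wells lacking enzyme as low.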
FXIa inh 1536: human FXIa protease inhibitors, primary screen, biochemical, 1536-well; Coagulation factor XI (Homo sapiens), P03951; AID 798, 2007; inhibition, % at 5 µM; 220,000 compounds, 0.14% hits; purified FXIa, Boc-Glu-Ala-Arg-AMC fluorogenic substrate;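 active = inhibition of at least 40%; inactive = inhibition below 40%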;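 note: fluorescence of freed AMC excited at 355 nm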
hK5 inh: human KLK5 protease inhibitors, primary screen, biochemical, 1536-well | Kallikrein-5 (Homo sapiens), Q9Y337 | recombinant hK5, fluorogenic AMC substrate cleavage | inhibition, % at 5 µM | 210,000 compounds, 0.59% hits;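 active = inhibition of 40% or more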
Target sequence (Q9Y337 67-293 limits assumed): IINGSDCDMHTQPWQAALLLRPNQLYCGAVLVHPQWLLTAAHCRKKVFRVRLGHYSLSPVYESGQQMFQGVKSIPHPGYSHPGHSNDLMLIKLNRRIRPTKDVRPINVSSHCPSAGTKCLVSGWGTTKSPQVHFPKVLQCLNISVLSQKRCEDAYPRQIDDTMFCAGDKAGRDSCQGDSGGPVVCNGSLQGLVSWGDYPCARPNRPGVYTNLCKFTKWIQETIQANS
FXIIa inh: human FXIIa protease inhibitors, primary screen, biochemical, 1536-well. inhibition, % at 5 µM. AID 800, 2007. Coagulation factor XII (Homo sapiens), P00748. purified FXIIa, Boc-QGR-AMC fluorogenic substrate, 2 h. 220,000 compounds, 0.3% hits; in the data active = inhibition above about 40%
STAT3 activator: IL-6 driven STAT3 reporter potentiators, primary screen, U3A cells, luciferase, luminescence, MLSCN library | AID 871, 2007 | 190,000 compounds, 0.91% hits | activation (% of control), % at 5.6 µM | IL-6 STAT3-luciferase reporter; 100% = signal with IL-6 EC80 alone;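 active = activation above the screen-wide mean of compound activation plus 3 SD, cut at about 130% in these data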
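Test system: Human STAT1-deficient U3A cells with stable STAT3-luciferase reporter | Also added: Interleukin-6, 33 ng/mL | Timing: Compound pre-incubation 1 h before IL-6, then 6 h stimulation at 37 °C | Technique: Luciferase reporter luminescence | Read-out: Percent of IL-6-only median luminescence | Benchmarks: IL-6-only wells as 100% reference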
AHR activator: AHR activators, primary screen, cell-based, luminescence, luciferase reporter, human. Aryl hydrocarbon receptor (Homo sapiens), P35869. AHR-responsive luciferase reporter cells. activation, % at 5 µM. 320,000 compounds, 2.5% hits; in the data active = activation above about 47%
Large screens that a line does not name were inactive.

CCc1cc(C(=O)N2CCCC(CCC(=O)NCc3cccc(OC)c3)C2)no1 (stereo unspecified)	none (no result: hK5 inh)
CN1CCc2c(sc(/N=C/c3c[nH]c4ccccc34)c2C(N)=O)C1	AHR activator 76 (no result: STAT3 activator)
O=C(C[n+]1cc(Br)cc(Br)c1)c1ccc(Cl)cc1	none (no result: Thrombin inh, FXIa inh 1536, hK5 inh, FXIIa inh, STAT3 activator)
CCc1c(C)c(C#N)c2[nH]c3ccccc3n2c1=S	AHR activator 59 (no result: STAT3 activator)
Cc1nn(-c2cccc(C(F)(F)F)c2)c(=O)c2ccccc12	AHR activator 50.5 (no result: Thrombin inh, FXIa inh 1536, hK5 inh, FXIIa inh, STAT3 activator)
C=C(C)[C@@H](O)COc1c2ccoc2cc2oc(=O)ccc12	none (no result: Thrombin inh, FXIa inh 1536, hK5 inh, FXIIa inh, STAT3 activator)
COc1ccc(CN2C(=O)c3cccnc3C2Nc2cc(Cl)ccc2OC)cc1 (stereo unspecified)	hK5 inh 46
CC(C)c1ccc(NC(=O)COc2ccc(F)cc2C(=O)c2cnn(-c3ccccc3)c2)cc1	STAT3 activator 146.9
C/C(=N\NC(=S)Nc1cccc(C)c1)c1cccc(N)c1	none
O=C(N/N=C/c1c[nH]c2ccc(Br)cc12)c1ccn(Cc2ccc(Cl)cc2)n1	none
C/C(=N/NC(=O)c1ccc(Br)o1)c1ccncc1	AHR activator 50.0
COc1ccccc1C(=O)NC(C)c1ccc(-n2ccnc2)cc1 (stereo unspecified)	AHR activator 60 (no result: Thrombin inh, FXIa inh 1536, hK5 inh, FXIIa inh, STAT3 activator)
CCCCNc1ncnc2sc3c(c12)CCN(CCC)C3	none (no result: Thrombin inh, FXIa inh 1536, hK5 inh, FXIIa inh, STAT3 activator)
COc1ccc(OC)c(NC(=O)Nc2c(O)ccc3ccccc23)c1	AHR activator 62.7 (no result: Thrombin inh, FXIa inh 1536, hK5 inh, FXIIa inh, STAT3 activator)
O=C(CN(Cc1ccc(Cl)cc1)S(=O)(=O)c1ccccc1)NCC1CCCO1 (stereo unspecified)	none (no result: Thrombin inh, FXIa inh 1536, hK5 inh, FXIIa inh, STAT3 activator)
CC1CCc2c(sc3ncnc(SCC(=O)N(C)C4CCS(=O)(=O)C4)c23)C1 (stereo unspecified)	none (no result: Thrombin inh, FXIa inh 1536, hK5 inh, FXIIa inh, STAT3 activator)
Cc1cccc(C2NC(=O)c3c(sc(C)c3C)N2)c1O (stereo unspecified)	none
CCCCn1c(-c2cccs2)nc2oc3ccccc3c(=O)c2c1=O	none (no result: STAT3 activator)
CN1CCc2c(sc(/N=C/c3c[nH]c4ccccc34)c2C#N)C1	AHR activator 48 (no result: STAT3 activator)
O=C(Nc1ccc(Oc2ccccc2)cc1)C1CC1	none
O=[N+]([O-])c1ccc(-c2nc(NCc3ccccc3)c3ccccc3n2)cc1	none
CCN(CC)C(=O)CSc1ccccc1N	hK5 inh 47
CC(=O)Nc1ccc(N2C(C(C)=O)=NN(c3ccc(Cl)cc3)C2c2sccc2C)cc1 (stereo unspecified)	AHR activator 66
c1csc(-c2nc3ccccc3[nH]2)c1	FXIIa inh 43
Cc1ccc(-c2nc3c4ccccc4ccn3c2CN2CCCCC2)cc1	none (no result: STAT3 activator)
CCN(CC)S(=O)(=O)c1cc(C(=O)Nc2nncs2)c(Cl)cc1Cl	hK5 inh 62
CN(Cc1ccccc1)c1nc2c(c(=O)[nH]c(=O)n2C)n1CCCSc1ncccn1	FXIa inh 1536 42, FXIIa inh 52
N#Cc1c(Cc2cccc3ccccc23)nn(CCO)c1N	none (no result: Thrombin inh, FXIa inh 1536, hK5 inh, FXIIa inh, STAT3 activator)
COc1ccc([C@@H]2C[C@H](c3ccccc3)Oc3cc(C)cc(C)c32)cc1	none (no result: STAT3 activator, AHR activator)
NC(=O)c1c(/N=C/c2cccs2)sc2c1CCCC2	AHR activator 70 (no result: STAT3 activator)
CCC1(C)Cc2sc3c(=O)[nH]c(=S)[nH]c3c2CO1 (stereo unspecified)	none
O=C(c1ccco1)N1CCN(Cc2ccc(F)cc2)CC1	none (no result: Thrombin inh, FXIa inh 1536, hK5 inh, FXIIa inh, STAT3 activator)
c1ccc(-c2csc3ncnc(NCC4COc5ccccc5O4)c23)cc1 (stereo unspecified)	hK5 inh 57, FXIIa inh 41
O=C1/C(=C\c2ccccc2)CCc2c1[nH]c1ccccc21	none
CCn1c(-c2ccc(N(C)C)cc2)nc2ccccc21	AHR activator 54
O=C(Nc1ccccc1)Nc1cccc2ccccc12	none (no result: STAT3 activator)
Cc1cc(C)cc(NC(=O)CCc2nc3sc4c(c3c(=O)[nH]2)CCCC4)c1	AHR activator 59 (no result: Thrombin inh, FXIa inh 1536, hK5 inh, FXIIa inh, STAT3 activator)
CCCc1cc(=O)n2[nH]c(C(F)(F)F)nc2n1	none
C(=N\Nc1nc2ccccc2s1)/c1ccc2c(c1)OCO2	AHR activator 112

From PubChem
